These results are taken from ChEMBL document CHEMBL6153131, “Rational Design and Optimization of a Potent IDO1 Proteolysis Targeting Chimera (PROTAC)” (J Med Chem, 2025).

Series [1] concerns the target T1, Protein cereblon/Indoleamine 2,3-dioxygenase 1 (Homo sapiens, UniProt P14902+Q96SW2). The series can be described thus: PROTAC activity at CRBN/IDO1 in human U87 cells assessed as induction of IDO1 degradation by measuring remaining activity at 0.1 uM pretreated with IFN-gamma for 24 hrs followed by compound addition and measured after 24 hrs by Western blotting analysis (reference value: 100%). The series is classed as cell-based. Summed up: (§1)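 U87 cells given an extended dose range of PROTAC for 24 h, then Western blot for IDO1. IFNγ-induced IDO1 levels normalised to untreated samples. n = 3 independent experiments; mean ± SEM.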
(Immunoblotting shows a protein as a band on a membrane.)

Series [2] has as its target T1, Protein cereblon/Indoleamine 2,3-dioxygenase 1. The series is described as follows: PROTAC activity at CRBN/N-terminal HiBiT-tagged IDO1 (unknown origin) transfected in human U87 cells assessed as induction of IDO1 degradation by measuring maximum efficacy pretreated with IFN-gamma for 24 hrs followed by compound addition and measured after 24 hrs by Nano-Glo HiBiT assay relative to control. It is filed as cell-based. An outline of the steps: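 U87 cells carrying HiBiT knocked in by CRISPR/Cas9 at the IDO1 N-terminus, treated for 24 h. Degradation read as loss of luminescence. DC50 fitted from the lowest concentration up to maximal degradation, excluding hook-effect points; triplicate mean ± SD.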
(In general: The HiBiT peptide binds its large partner to form an active luciferase.)

Series [3] has the same target. The series can be described thus: PROTAC activity at CRBN/IDO1 in human GBM43 cell assessed as induction of IDO1 degradation at 0.03 uM pretreated with IFN-gamma for 24 hrs followed by compound addition and measured after 24 hrs by Western blotting analysis (reference value: 100%). The series is classed as cell-based. Summed up: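 GBM43 patient-derived cells given an extended dose range of PROTAC for 24 h. Protein analysed by Western blot for IDO1, and IFNγ-induced IDO1 normalised to untreated samples. n = 3 independent experiments; data as mean ± SEM.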

In series [4] the test system is Kelly. The series can be described thus: Downregulation of CDK8 protein level in human Kelly cells at 1 uM incubated for 24 hrs by proteomics analysis. The series is classed as functional, cell-based.
Series [5] deals with Kelly. The series is described as follows: Downregulation of EPHX2 protein level in human Kelly cells at 1 uM incubated for 24 hrs by proteomics analysis. The series is classed as functional, cell-based.
Series [6] deals with T1, Protein cereblon/Indoleamine 2,3-dioxygenase 1. The series is described as follows: PROTAC activity at CRBN/IDO1 in human U87 cells assessed as induction of IDO1 degradation at 100 nM at 1 uM pretreated with IFN-gamma for 24 hrs followed by compound addition and measured after 24 hrs in presence of MG132 by Western blotting analysis. It is filed as cell-based.
The target is the same in series [7]. The series can be described thus: PROTAC activity at CRBN/IDO1 in human U87 cells overexpressing GFP-fused IDO1 assessed as induction of IDO1 degradation pretreated with IFN-gamma for 24 hrs followed by compound addition and measured after 24 hrs by Western blotting analysis. It is filed as cell-based. Particulars: dose 50-100 nM. Summed up: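 Cells had IDO1 induced with IFNγ, then were treated at the indicated concentrations for 24 h. Lines: PDX-6 and PDX-38 adult GBM PDX cells, U87 overexpressing GFP-fused IDO1, PC-3, KNS42, MDA-MB-231, SW-1990 and SKOV-3. Lysates probed for IDO1 and GAPDH by Western blot; representative of 3 separate replicates.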

Series [8] shares this target. The series can be described thus: PROTAC activity at CRBN/IDO1 in human U87 cells assessed as induction of IDO1 degradation by measuring remaining activity at 3 uM pretreated with IFN-gamma for 24 hrs followed by compound addition and measured after 24 hrs by Western blotting analysis (reference value: 100%). The series is classed as cell-based. Summed up: as §1
For series [9] the target is unchanged. The series can be described thus: PROTAC activity at CRBN/IDO1 in human U87 cells assessed as induction of IDO1 degradation by measuring remaining activity at 1 uM pretreated with IFN-gamma for 24 hrs followed by compound addition and measured after 24 hrs by Western blotting analysis (reference value: 100%). It is filed as cell-based. An outline of the steps:
as §1

Series [10] can be described thus: Half life in female C57BL/6J mouse plasma at 50 mg/kg, ip by LC-MS/MS analysis. It is filed as ADME, organism-based.
For another series, the system named is KNS-42. The series is described as follows: Inhibition of kynurenine production in human KNS-42 cells pretreated with IFN-gamma for 24 hrs followed by compound addition and measured after 24 hrs by Ehrlich's reagent based analysis. It is filed as functional, cell-based. Particulars: dose 50-100 nM.
Series [11] has as its target T1, Protein cereblon/Indoleamine 2,3-dioxygenase 1. The series can be described thus: PROTAC activity at CRBN/IDO1 in human U87 cells assessed as induction of IDO1 degradation by measuring remaining activity at 10 uM pretreated with IFN-gamma for 24 hrs followed by compound addition and measured after 24 hrs by Western blotting analysis (reference value: 100%). It is filed as cell-based. An outline of the steps:
as §1

The structures appear in SMILES notation. Active and inactive are the calls of the source. The rule behind the calls is not given here.

T1 sequence (P14902 whole entry, looked up): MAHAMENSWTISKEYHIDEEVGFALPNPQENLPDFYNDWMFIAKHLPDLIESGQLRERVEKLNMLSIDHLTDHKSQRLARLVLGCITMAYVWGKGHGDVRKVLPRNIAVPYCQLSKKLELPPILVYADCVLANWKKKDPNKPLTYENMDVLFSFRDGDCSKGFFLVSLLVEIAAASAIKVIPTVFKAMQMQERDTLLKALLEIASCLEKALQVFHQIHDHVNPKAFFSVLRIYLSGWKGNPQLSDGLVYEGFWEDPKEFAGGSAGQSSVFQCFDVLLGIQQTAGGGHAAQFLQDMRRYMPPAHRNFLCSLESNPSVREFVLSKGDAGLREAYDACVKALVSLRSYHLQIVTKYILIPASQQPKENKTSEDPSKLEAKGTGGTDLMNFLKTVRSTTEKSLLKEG
T1 sequence (Q96SW2 whole entry, looked up): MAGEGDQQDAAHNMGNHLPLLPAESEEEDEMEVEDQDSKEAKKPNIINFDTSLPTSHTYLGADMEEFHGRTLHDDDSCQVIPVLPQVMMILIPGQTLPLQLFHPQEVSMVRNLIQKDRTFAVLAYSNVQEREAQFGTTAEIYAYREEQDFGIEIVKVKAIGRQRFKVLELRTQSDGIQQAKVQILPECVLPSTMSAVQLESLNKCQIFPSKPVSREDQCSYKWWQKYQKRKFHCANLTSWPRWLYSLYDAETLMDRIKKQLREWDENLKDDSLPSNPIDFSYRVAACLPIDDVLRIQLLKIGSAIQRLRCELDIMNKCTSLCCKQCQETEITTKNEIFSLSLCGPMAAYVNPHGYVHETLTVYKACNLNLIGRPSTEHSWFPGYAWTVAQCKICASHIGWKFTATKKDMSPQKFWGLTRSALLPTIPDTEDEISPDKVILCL

As a reminder, the Emax is the greatest response seen or fitted, relative to the assay's reference. For orientation: half-life means how long it takes for the measured level to halve. Low readings indicate fast loss, high ones slow loss. For the compound `C[C@@H](C(=O)Nc1cccc(OC2CCN(C(=O)CN3CCC(N4CCN(c5ccc6c(c5)C(=O)N(C5CCC(=O)NC5=O)C6=O)CC4)CC3)CC2)c1)[C@H]1CC[C@@H](c2ccnc3ccc(F)cc32)CC1` (some centres not stated), the Activity in [1] was 12%; in series [3], 34%; in series [7], “Dose-dependent-effect”; in series [8] it was 55%; in [9], 35%; in series [11] it was 69%. Further, in [2], the Emax was 63%. Further, the result in the series with Kelly [4] and in the series with Kelly [5] was Active. Further, in series [6], the outcome was inactive. Moreover, in series [10], the half-life is 5.7 h. Also, the inhibition result in the series on KNS-42 was “Dose-dependent-effect”.
